Laboratory results taken from ChEMBL document CHEMBL4765424 (Eur J Med Chem, 2020).

Tests used:
[1] = tested on: Severe acute respiratory syndrome coronavirus 2; assay: Inhibition of SARS CoV2 C-terminal His6-tagged 3CL protease expressed in Escherichia coli BL21 DE3 at 50 uM using Thr-Ser-Ala-Val-Leu-Gln-pNA as substrate preincubated for 30 mins followed by substrate addition and measured for 20 mins by colorimetric method relative to control; conditions: time 50.0 min
How it was run: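 Recombinant SARS-CoV-2 3CLpro comes from a synthetic full-length gene expressed in E. coli and purified. The enzyme was preincubated with compound for 30 min at room temperature in 40 mM PBS, 100 mM NaCl, 1 mM EDTA, 0.1% Triton, pH 7.3. TSAVLQ-pNA was then added to 200 μM final. A390 was read every 30 s for 20 min. Line 1 is percent inhibition at 50 μM. IC50s were fitted with a Hill1 function.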

[2] = Inhibition of SARS CoV2 C-terminal His6-tagged 3CL protease expressed in Escherichia coli BL21 DE3 using Thr-Ser-Ala-Val-Leu-Gln-pNA as substrate preincubated for 30 mins followed by substrate addition and measured for 20 mins by colorimetric method; set-up: species or system Severe acute respiratory syndrome coronavirus 2

Row | SMILES | inhibition [1] [%] | IC50 [2] [µM]
1 | CCCN1C(=O)C(=O)c2cc(C(=O)O)ccc21 | < 25 | 
2 | NC(=O)c1ccc2c(c1)C(=O)C(=O)N2Cc1ccc2cc(-c3ccccc3)ccc2c1 |  | 24.9
3 | COC(=O)c1ccc2c(c1)C(=O)C(=O)N2C | 53 | 
4 | O=C1C(=O)N(CN2CCOCC2)c2ccc([N+](=O)[O-])cc21 | < 25 | 
5 | CN1C(=O)C(=O)c2cc(C(=O)ON3C(=O)CCC3=O)ccc21 | 45 | 
6 | CCCN1C(=O)C(=O)c2cc(I)ccc21 | 51 | 
7 | CCCCN1C(=O)C(=O)c2cc(C(=O)O)ccc21 | < 25 | 
8 | O=C1C(=O)N(CN2CCOCC2)c2ccc(F)cc21 | < 25 | 
9 | CCCCN1C(=O)C(=O)c2cc(C(N)=O)ccc21 |  | 17.8
10 | CCCCN1C(=O)C(=O)c2cc(I)ccc21 |  | 41.8
11 | O=C(O)c1ccc2c(c1)C(=O)C(=O)N2Cc1ccc2ccccc2c1 | 32 | 
12 | CN1C(=O)C(=O)c2cc(I)ccc21 | 25 | 
13 | O=C(O)c1ccc2c(c1)C(=O)C(=O)N2Cc1ccccc1 | < 25 | 
14 | NC(=O)c1ccc2c(c1)C(=O)C(=O)N2Cc1ccc2cc(Br)ccc2c1 |  | 0.047
15 | O=C(ON1C(=O)CCC1=O)c1ccc2c(c1)C(=O)C(=O)N2Cc1ccccc1 |  | 15.5
16 | COC(=O)c1ccc2c(c1)C(=O)C(=O)N2Cc1ccccc1 | 45 | 
17 | O=C1C(=O)N(CN2CCOCC2)c2ccccc21 | < 25 | 
18 | NC(=O)c1ccc2c(c1)C(=O)C(=O)N2Cc1cc2ccccc2s1 |  | 0.053
19 | CCCN1C(=O)C(=O)c2cc(C(N)=O)ccc21 |  | 10.2
20 | O=C1C(=O)N(CN2CCOCC2)c2ccc(Cl)cc21 | < 25 | 
21 | CCCCN1C(=O)C(=O)c2cc(C(=O)ON3C(=O)CCC3=O)ccc21 | 47 | 
22 | NC(=O)Cc1ccc2c(c1)C(=O)C(=O)N2Cc1ccc2ccccc2c1 |  | 39.2
23 | CCCN1C(=O)C(=O)c2cc(C(=O)OC)ccc21 | 53 | 
24 | CN1C(=O)C(=O)c2cc(C(=O)O)ccc21 | < 25 | 
25 | CCCCN1C(=O)C(=O)c2cc(C(=O)OC)ccc21 | 42 | 
26 | O=C1C(=O)N(CO)c2ccccc21 | < 25 | 
27 | NC(=O)c1ccc2c(c1)C(=O)C(=O)N2Cc1ccc2ccccc2c1 |  | 0.045
28 | O=C1C(=O)N(CN2CCCCC2)c2ccc(F)cc21 | < 25 | 
29 | COC(=O)c1ccc2c(c1)C(=O)C(=O)N2CN1CCOCC1 | 32 | 
